# Env fusion inh: HIV envelope-mediated fusion inhibition; HeLa-JRFL Env/CEM21 cell fusion, luciferase; inhibition, % at 12.3 µM; 360,000 compounds, 1.1% hits; AID 651610;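 active = mean replicate inhibition score of at least 50 and every replicate individually at or above 50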;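 note: 0% = plate neutral controls and 100% = maraviroc near 300 nM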
# S100A4 MyoIIA: S100A4-myosin IIA interaction inhibition; inhibition, % at 10.7 µM; P26447; S100A4/TAMRA-MyoIIA peptide fluorescence polarization; 360,000 compounds, 0.14% hits; AID 652163;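 active = mean inhibition of at least 70% across replicates, with every replicate also reaching that level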
#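 assay system = human S100A4 monomer with TAMRA-labelled myosin IIA peptide | also added = labelled myosin peptide probe, 5 nM | incubation = 5 min between mix addition and reading | control set = DMSO and TFP controls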
# E-selectin induc: induces E-selectin expression in human endothelial cells. activation, % at 7.58 µM. 260,000 compounds, 0.37% hits. AID 686992. P16581. HUVEC E-selectin immunofluorescence imaging; normalized: neutral wells 0, TNF-alpha wells 100;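 active = mean E-selectin-positive cell signal at least 10% of the positive control, reached in at least 60% of replicates, without over 20% cell loss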
# Target sequence (P16581 whole entry, looked up): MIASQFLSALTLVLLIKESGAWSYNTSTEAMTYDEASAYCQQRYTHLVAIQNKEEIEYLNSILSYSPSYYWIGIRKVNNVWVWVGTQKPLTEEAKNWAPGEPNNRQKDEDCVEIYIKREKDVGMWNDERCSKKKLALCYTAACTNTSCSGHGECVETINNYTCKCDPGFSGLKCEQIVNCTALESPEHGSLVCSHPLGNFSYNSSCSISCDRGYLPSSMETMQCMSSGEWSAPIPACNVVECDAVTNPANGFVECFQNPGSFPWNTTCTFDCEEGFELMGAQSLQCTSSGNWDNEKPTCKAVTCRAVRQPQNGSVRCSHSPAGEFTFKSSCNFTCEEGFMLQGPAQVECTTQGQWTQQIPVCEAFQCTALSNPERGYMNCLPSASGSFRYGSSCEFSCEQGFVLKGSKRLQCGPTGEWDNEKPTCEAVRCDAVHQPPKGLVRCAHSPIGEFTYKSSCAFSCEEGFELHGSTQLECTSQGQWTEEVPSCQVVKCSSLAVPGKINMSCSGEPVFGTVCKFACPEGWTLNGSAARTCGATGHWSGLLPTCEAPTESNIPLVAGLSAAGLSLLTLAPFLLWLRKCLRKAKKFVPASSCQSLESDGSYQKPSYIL
#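 Assay system: HUVEC primary endothelial cells. Input: 3,000 HUVEC seeded per well. Doses: one compound dose added by pin transfer. Read-out basis: % PE-positive cells. Benchmarks: TNF-alpha high, DMSO low. Detection: immunofluorescence imaging. Buffer or medium: EGM-2, gelatin.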
# F508del corr: correctors of CFTR F508del function in bronchial epithelial cells; CFBE cells, YFP halide quenching; stimulated with forskolin plus potentiator P3; % fluorescence drop versus neutral controls; activity (quench increase), % at 7.58 µM; 350,000 compounds, 0.36% hits; AID 720511;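 active = mean added fluorescence quench of at least 8% versus neutral control, with both replicates also reaching 8%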;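 note: cells transiently co-express mutant CFTR-F508del with the halide-sensitive YFP; corrector assay measuring rescue of mutant channel to the surface after 24 h compound exposure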
# FGF22 binding: shifts melting point of recombinant human FGF22; activity (Tm shift, normalised), % at 9.99 µM; Q9HCT0; 340,000 compounds, 1.5% hits; recombinant FGF22 thermal shift, SYPRO orange fluorescence; percent of sucrose octasulfate shift, DMSO zero;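 active = mean Tm shift, scaled 0 neutral to 100 positive control, at about 1.3% or above, every replicate too, limit read from the data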
# * marks the source's active call; other numbers are inactive results; nt = no result given; [ ] = remark or other dose. Hits are enriched below; roughly 2.7% of the tested compounds scored in any of these assays.
SMILES,Env fusion inh,S100A4 MyoIIA,E-selectin induc,F508del corr,FGF22 binding
Cc1ccc(N(NC(=O)C(O)(c2ccccc2)c2ccccc2)C(=O)CCl)cc1,70*,nt,0,nt,nt
COCC(=O)Nc1ccc2c(c1)C(=O)N(C)C[C@@H](OC)[C@H](C)CN(C(C)=O)[C@H](C)CO2,85*[16.7 µM],5,0,0,0
COc1ccc(S(=O)(=O)N[C@H]2C=C[C@H](CC(=O)N3CCN(c4ccccc4)CC3)O[C@@H]2CO)cc1,59*[16.7 µM],11,-2,1,0
Cc1ncccc1C(=O)N1CCCC(C(=O)c2ccc3c4c(cccc24)CC3)C1 (configuration not stated),90*,-5,nt,-1,43*
CC1Cc2nc(SCC(=O)NCc3ccccc3)n(Cc3ccccc3)c(=O)c2S1 (configuration not stated),72*,-3,nt,2,0
CN(C)S(=O)(=O)Oc1ccsc1C(=O)Nc1ccc(C(F)(F)F)cc1,33,1,nt,3,0
O=C(Cn1c(=O)n(CC2CCCO2)c(=O)c2ccccc21)c1ccc(Cl)c(Cl)c1 (configuration not stated),58*,nt,nt,nt,nt
CCOC(=O)c1c[nH]c2nc(C)ccc2c1=O,-1,-1,nt,4,43*
COc1ccc(NC(=O)N(C)C[C@H]2Oc3ccc(NS(=O)(=O)c4ccc(Cl)cc4)cc3C(=O)N([C@@H](C)CO)C[C@H]2C)cc1,16[16.7 µM],26,4,0,0
Cc1cccc(C2(c3cccc(C)c3)CC2C(=O)Nc2ccc([N+](=O)[O-])cc2O)c1 (configuration not stated),75*,nt,nt,nt,nt
OC(c1ccccc1)(C1CCCCC1)C(CN1CCOCC1)c1ccccc1 (configuration not stated),33,8,0,-1,0
COC(=O)c1ccccc1-c1ccc(C=O)o1,-15,0,nt,-3,nt
CC(=O)Nc1ccc(N(CC(O)Cn2c3ccccc3c3ccccc32)S(=O)(=O)c2ccc(C)cc2)cc1 (configuration not stated),105*,9,-1,nt,0
O=C(Nc1cccc(-c2nnc(-c3ccco3)o2)c1)c1ccccc1,-19,6,-1,-1,43*
CCS(=O)(=O)Nc1ccc2c(c1)C(=O)N(C)C[C@H](OC)[C@H](C)CN(C(=O)C1CC1)[C@H](C)CO2,nt,6,0,0,0
COc1ccc(C(=O)C2CCCN(C(=O)c3cccnc3OC)C2)cc1F (configuration not stated),2,1,nt,nt,44*
CCc1nn(CC(=O)NCCCN2CCOCC2)c(=O)c2cc3sccc3n12,3,4,nt,-1,0
CC(=O)c1cccc(N2C(=O)Nc3ccccc3N2O)c1,3,-3,0,-1,43*
CC(C)NC(=O)N(C)C[C@H]1Oc2ccc(NC(=O)Nc3ccc(C(F)(F)F)cc3)cc2C(=O)N([C@H](C)CO)C[C@H]1C,2[16.7 µM],-5,0,0,1
C/C(=C\c1ccccc1)C(=O)Nc1nccs1,-28,-1,2,1,0
CC(C)Nc1nc(Nc2ccc(C#N)cc2)c2sccc2n1,35,-10,0,8.1*,0
O=C(NCCCc1nc2ccccc2[nH]1)c1ccco1,84*,-6,0,1,0
Cc1cccc(C(=O)NN(C)c2nc(-c3ccccc3)nnc2C(F)(F)F)c1,-16,nt,nt,nt,nt
C[C@H]1CN([C@@H](C)CO)S(=O)(=O)c2ccc(/C=C/c3ccccc3)cc2O[C@H]1CN(C)Cc1ccccc1,nt,-5,nt,8.0*,0
C[C@H](CO)N1C[C@H](C)[C@@H](CN(C)C(=O)Nc2ccc(C(F)(F)F)cc2)Oc2ccc(NC(=O)Cn3cnnn3)cc2CC1=O,6[16.7 µM],-4,-7,0,0
SMILES,Env fusion inh,S100A4 MyoIIA,E-selectin induc,F508del corr,FGF22 binding
COc1cc(F)ccc1-c1cc(C(=O)NCc2cccs2)[nH]n1,-35,0,0,2,0
O=C(CN1CCOCC1)NCC[C@H]1CC[C@H](NC(=O)Nc2ccc(F)cc2)[C@@H](CO)O1,2[16.7 µM],4,-2,1,-1
CCn1c(COc2ccc(Cl)cc2)nnc1SCc1nc2ccccc2[nH]1,114*,nt,nt,nt,nt
CN(C(=O)C1Cc2c(-c3ccc(Cl)cc3)ccnc2O1)c1ccccc1 (configuration not stated),0,5,nt,3,25*
O=C(Nc1cccc(C(F)(F)F)c1)Nc1nnc([C@H]2C[C@H](O)[C@@H](CO)O2)s1,25,-5,0,0,0
C[C@@H]1CN([C@H](C)CO)C(=O)c2cc(NS(=O)(=O)c3ccc(Cl)cc3)ccc2O[C@@H](C)CCCCO[C@@H]1CN(C)C(=O)c1ccncc1,-16[16.7 µM],-7,0,-2,0
CCOP(=O)(OCC)C(NC(=O)Nc1ccccc1)c1ccccc1 (configuration not stated),nt,-1,nt,-1,0
O=C(C1=C[C@@H](c2coc3ccccc3c2=O)C[C@@H](OCc2ccc(CO)cc2)O1)N1CCN(Cc2ccccc2)CC1,-1[16.7 µM],-53,nt,-1,1.4*
O=C(C1CC1)N1C[C@@H]2N[C@H](C1)C2c1ccc(/C=C/c2ccccc2)cc1 (some centres not stated),nt,-9,0,1,nt
COc1ccc2c3c(n(C)c2c1)[C@@H](CO)N(C(=O)c1ccccn1)CC31CN(C(=O)Cc2ccccc2)C1,nt,10,0,1,0
CSC1=NCCN1S(=O)(=O)c1ccc(Cl)cc1,7,-3,nt,2,0
COc1ccc(S(=O)(=O)Nc2cccc3c2O[C@@H](CN(C)Cc2ccc(Cl)c(Cl)c2)[C@@H](C)CN([C@@H](C)CO)C3=O)cc1,-16[16.7 µM],nt,0,-5,nt
CCCNC(=O)C[C@@H]1C[C@H]2c3cc(NS(C)(=O)=O)ccc3O[C@H]2[C@@H](CO)O1,nt,2,0,1,0
Cc1noc(C)c1S(=O)(=O)N(C)C[C@@H]1Oc2ccc(NS(=O)(=O)c3ccc(Cl)cc3)cc2C(=O)N([C@@H](C)CO)C[C@@H]1C,-8[16.7 µM],0,0,-3,0
Cc1ccc(S(=O)(=O)N[C@H]2C=C[C@@H](CC(=O)NC3CCCCC3)O[C@@H]2CO)cc1,-13[16.7 µM],95*,0,0,-1
